ChEMBL document CHEMBL1268856, “The tomato saponin, esculeoside A” (J Nat Prod, 2010)
Active and inactive are the calls of the source. The rule behind the calls is not given here.

Tests used:
MDM [1] = test: Antihyperlipidemic activity in human MDM cell assessed as inhibition of acetule-LDL-induced cholesterol ester accumulation after 24 hrs; type: functional, cell-based
Outline: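 Human monocyte-derived macrophages were incubated 24 h with 50 µg/mL acetyl-LDL plus 0.1 mM [3H]oleate conjugated to BSA, with or without compound. [3H]cholesteryl ester was separated by TLC and counted by radioscanner. Three independent experiments; means ± SD.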

MDM [2] = test: Antihyperlipidemic activity in human MDM cell assessed as inhibition of acetule-LDL-induced cholesterol ester accumulation after 5 hrs; type: functional, cell-based
[3] = biological target: T1, Sterol O-acyltransferase 1 (Homo sapiens) (UniProt P35610); test: Inhibition of human ACAT1 expressed in CHO cells assessed as inhibition of [3H]oleate-induced cholesterol ester accumulation; type: cell-based
T1 sequence (whole entry): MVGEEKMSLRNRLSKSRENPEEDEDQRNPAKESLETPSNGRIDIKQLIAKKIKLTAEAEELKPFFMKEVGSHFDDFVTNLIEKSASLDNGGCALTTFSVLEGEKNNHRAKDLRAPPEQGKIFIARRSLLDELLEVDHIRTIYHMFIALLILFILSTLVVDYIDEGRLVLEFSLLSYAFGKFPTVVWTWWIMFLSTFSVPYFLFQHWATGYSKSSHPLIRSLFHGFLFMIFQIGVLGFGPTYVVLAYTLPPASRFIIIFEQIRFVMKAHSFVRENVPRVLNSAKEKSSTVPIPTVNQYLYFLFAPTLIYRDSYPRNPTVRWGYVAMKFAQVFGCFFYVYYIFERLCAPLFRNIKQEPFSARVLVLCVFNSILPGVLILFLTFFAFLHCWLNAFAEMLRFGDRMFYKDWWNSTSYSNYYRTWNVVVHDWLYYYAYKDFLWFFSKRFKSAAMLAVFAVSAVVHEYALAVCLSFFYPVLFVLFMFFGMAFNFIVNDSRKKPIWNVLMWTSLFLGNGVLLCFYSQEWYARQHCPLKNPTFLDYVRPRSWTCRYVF
Outline: (§1)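 CHO cells overexpressing human ACAT-1 or ACAT-2 were incubated 24 h in medium with 10% fetal calf serum, 0.1 mM [3H]oleate-BSA and the indicated compound concentrations. [3H]cholesteryl ester was separated by TLC and radioactivity measured. Repeated three times.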

[4] = biological target: T2, Sterol O-acyltransferase 2 (Homo sapiens) (UniProt O75908); test: Inhibition of human ACAT2 expressed in CHO cells assessed as inhibition of [3H]oleate-induced cholesterol ester accumulation; type: cell-based; outline: as §1
T2 sequence (whole entry): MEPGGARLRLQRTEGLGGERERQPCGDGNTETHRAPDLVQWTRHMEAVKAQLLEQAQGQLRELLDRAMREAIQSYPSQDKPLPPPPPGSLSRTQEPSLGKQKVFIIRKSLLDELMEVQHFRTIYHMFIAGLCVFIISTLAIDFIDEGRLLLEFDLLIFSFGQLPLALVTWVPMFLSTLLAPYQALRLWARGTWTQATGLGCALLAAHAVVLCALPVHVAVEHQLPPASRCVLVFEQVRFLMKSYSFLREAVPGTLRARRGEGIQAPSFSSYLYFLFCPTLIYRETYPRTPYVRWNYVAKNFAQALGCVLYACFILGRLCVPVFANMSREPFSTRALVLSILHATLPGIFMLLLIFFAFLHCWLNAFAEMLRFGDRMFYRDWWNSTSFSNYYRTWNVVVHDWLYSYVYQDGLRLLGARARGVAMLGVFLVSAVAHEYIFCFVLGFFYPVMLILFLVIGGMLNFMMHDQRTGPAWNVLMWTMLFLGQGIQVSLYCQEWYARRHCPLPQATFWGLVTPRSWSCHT

[5] = Cytotoxicity against human MDM cells at 100 uM; type: cell-based
Mus musculus [6] = test: Antihyperlipidemic in apoE deficient mouse assessed as reduction in LDL cholesterol level at 100 mg/kg qd after 90 hrs; type: functional; set-up: scale not given: the % may be the effect or the level left; details: in the assay text read “after 90 days” for “after 90 hrs”
Outline: (§2)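 ApoE-deficient mice were fed diets with or without compound (100 mg/kg/day) for 90 days, n = 10 per group. Plasma total cholesterol, LDL cholesterol and triglyceride were then measured. Data are means ± SD.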

Mus musculus [7] = test: Antihyperlipidemic in apoE deficient mouse assessed as reduction in total cholesterol level at 100 mg/kg qd after 90 hrs; type: functional; set-up: scale not given: the % may be the effect or the level left; details: in the assay text read “after 90 days” for “after 90 hrs”; outline: as §2
Mus musculus [8] = test: Antiatherogenesis in apoE deficient mouse assessed as reduction in aortic lesions at 100 mg/kg qd; type: functional, Aorta; set-up: scale not given: the % may be the effect or the level left
Outline: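 ApoE-deficient mice given diet with or without compound at 100 mg/kg/day for 90 days, n = 10 per group. Aortic sinus cross sections stained with oil red O and viewed at ×200. Cross-sectional lesion area was quantified and compared with untreated controls.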

Mus musculus [9] = test: Antihyperlipidemic in apoE deficient mouse assessed as reduction in triglyceride level at 100 mg/kg qd after 90 hrs; type: functional; set-up: scale not given: the % may be the effect or the level left; details: in the assay text read “after 90 days” for “after 90 hrs”; outline: as §2

Row | SMILES | Activity (MDM [1]) | Activity (MDM [2]) | Activity [3] | Activity [4] | Activity [5] | Activity (Mus musculus [6]) [%] | Activity (Mus musculus [7]) [%] | Activity (Mus musculus [8]) [%] | Activity (Mus musculus [9]) [%]
1 | C[C@@H]1[C@H]2[C@H](C[C@H]3[C@@H]4CC[C@H]5C[C@@H](O)CC[C@]5(C)[C@H]4CC[C@]23C)O[C@@]12NC[C@@H](CO)C[C@@H]2O | Active | Dose-dependent effect | Dose-dependent effect | Dose-dependent effect |  |  |  |  | 
2 | CC(=O)O[C@H]1C[C@H](CO[C@@H]2O[C@H](CO)[C@@H](O)[C@H](O)[C@H]2O)CN[C@@]12O[C@H]1C[C@H]3[C@@H]4CC[C@H]5C[C@@H](O[C@@H]6O[C@H](CO)[C@H](O[C@@H]7O[C@H](CO)[C@@H](O)[C@H](O[C@@H]8OC[C@@H](O)[C@H](O)[C@H]8O)[C@H]7O[C@H]7O[C@H](CO)[C@@H](O)[C@H](O)[C@H]7O)[C@H](O)[C@H]6O)CC[C@]5(C)[C@H]4CC[C@]3(C)[C@H]1[C@H]2C [ESCULEOSIDE A] | Active |  |  |  | Non-toxic | 25 | 25 | 52 | 45
